Experimental data as given in article PMC12079426 (RSC Advances, 2025).
“And” between values parts separate entries of the source, which are not always exact repeats. Equal entries are not always repeated.

Experiments:
Type in all cases: in vivo
[1] = tested on: female Swiss albino mice; test: Acute oral toxicity study; settings: individual mice; for Body weight Day 0: pre-administration fasting weight
How it was run: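 Female Swiss albino mice (20–23 g) kept at 22 ± 3 °C, 50–65% humidity, 12 h light/dark. OECD 423 stepwise design, three mice per step: 300 mg/kg, then 2000 mg/kg. Test compound was given in distilled water by oral intubation needle. Feed was withheld 3–4 h before and 2 h after dosing. Fasting weight was taken pre-dose, then on days 7 and 14.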

[2] = tested on: female Swiss albino mice; test: Tail Suspension Test; settings: percentage decrease in duration of immobility compared to disease control
How it was run: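 Female Swiss albino mice (20–23 g) received standard or test compound 30 min before testing. Each mouse was hung by the tail from a hook in a three-sided chamber, 50 cm above the surface. Total immobility was recorded over a 10-min session and reported as mean ± SEM.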

[3] = tested on: female Swiss albino mice; test: Forced Swim Test; settings: percentage decrease in duration of immobility compared to disease control
How it was run: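 Female Swiss albino mice (20–23 g) were dosed 30 min before testing: saline 10 mL/kg (control), fluoxetine 10 mg/kg (standard), or test compound 100 mg/kg. Two 10-min swim sessions ran 24 h apart (pre-test, then test). Water was at 23 ± 1 °C, deep enough that hind legs could not touch bottom, and changed after each trial. Immobility duration reported as mean ± SEM.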

Row | SMILES | Body weight Day 7 ([1]; Step I 300 mg kg^−1 oral) | Body weight Day 14 ([1]; Step I 300 mg kg^−1 oral) | Body weight Day 0 ([1]; Step I 300 mg kg^−1 oral) | Body weight Day 7 ([1]; Step II 2000 mg kg^−1 oral) | Body weight Day 14 ([1]; Step II 2000 mg kg^−1 oral) | Body weight Day 0 ([1]; Step II 2000 mg kg^−1 oral) | DID (%) Tail suspension test [2] | DID (%) Forced swim test [3]
1 | Cc1nn(-c2ccccc2)c(N2CCCCC2)c1/C=C/C(=O)c1ccc(-n2c3ccccc3c3ccccc32)cc1 [13a, (E)-1-(4-(9H-Carbazol-9-yl)phenyl)-3-(3-methyl-1-phenyl-5-(piperidin-1-yl)-1H-pyrazol-4-yl)prop-2-en-1-one] | 28 g and 26.5 g and 29 g | 32 g and 33 g and 34.5 g | 22.5 g and 21.5 g and 25 g | 29.5 g and 29 g and 30 g | 33 g and 32.5 g and 35 g | 24 g and 23.5 g | 5.74% | 24.92%
2 | Cc1nn(-c2ccccc2)c(N2CCOCC2)c1/C=C/C(=O)c1ccc(-n2c3ccccc3c3ccccc32)cc1 [13b, (E)-1-(4-(9H-Carbazol-9-yl)phenyl)-3-(3-methyl-5-morpholino-1-phenyl-1H-pyrazol-4-yl)prop-2-en-1-one] | 26.5 g and 29 g and 29.5 g | 32.5 g and 36 g and 34.5 g | 23.5 g and 24 g | 27.5 g and 30.5 g and 27 g | 32 g and 34.5 g | 23 g and 24.5 g and 21.5 g | 11.30% | 23.47%
3 | Cc1nn(-c2ccccc2)c(-n2nnc3ccccc32)c1/C=C/C(=O)c1ccc(-n2c3ccccc3c3ccccc32)cc1 [13c, (E)-3-(5-(1H-Benzo[d][1,2,3]triazol-1-yl)-3-methyl-1-phenyl-1H-pyrazol-4-yl)-1-(4-(9H-carbazol-9-yl)phenyl)prop-2-en-1-one] | 26.5 g | 31 g and 30 g | 22.5 g and 23.5 g and 21.5 g | 28 g and 28.5 g and 29.5 g | 33.5 g and 34.5 g | 22 g and 23.5 g | 34.67% | 35.63%
4 | COc1c(/C=C/C(=O)c2ccc(-n3c4ccccc4c4ccccc43)cc2)c(C)nn1-c1ccccc1 [13d, (E)-1-(4-(9H-Carbazol-9-yl)phenyl)-3-(5-methoxy-3-methyl-1-phenyl-1H-pyrazol-4-yl)prop-2-en-1-one] |  |  |  |  |  |  | 8.55% | 
5 | Cc1nn(-c2ccccc2)c(N2CCCCC2)c1/C=C/C(=O)c1ccc(-n2ccc3ccccc32)cc1 [14a, (E)-1-(4-(1H-Indol-1-yl)phenyl)-3-(3-methyl-1-phenyl-5-(piperidin-1-yl)-1H-pyrazol-4-yl)prop-2-en-1-one] |  |  |  |  |  |  | 2.58% | 16.61%
6 | Cc1nn(-c2ccccc2)c(N2CCOCC2)c1/C=C/C(=O)c1ccc(-n2ccc3ccccc32)cc1 [14b, (E)-1-(4-(1H-Indol-1-yl)phenyl)-3-(3-methyl-5-morpholino-1-phenyl-1H-pyrazol-4-yl)prop-2-en-1-one] |  |  |  |  |  |  | 1.92% | 2.22%
7 | Cc1nn(-c2ccccc2)c(-n2nnc3ccccc32)c1/C=C/C(=O)c1ccc(-n2ccc3ccccc32)cc1 [14c, (E)-3-(5-(1H-Benzo[d][1,2,3]triazol-1-yl)-3-methyl-1-phenyl-1H-pyrazol-4-yl)-1-(4-(1H-indol-1-yl)phenyl)prop-2-en-1-one] |  |  |  |  |  |  | 9.60% | 17.90%
8 | COc1c(/C=C/C(=O)c2ccc(-n3ccc4ccccc43)cc2)c(C)nn1-c1ccccc1 [14d, (E)-1-(4-(1H-Indol-1-yl)phenyl)-3-(5-methoxy-3-methyl-1-phenyl-1H-pyrazol-4-yl)prop-2-en-1-one] |  |  |  |  |  |  | 5.57% | 13.62%
9 | Cc1nn(-c2ccccc2)c(N2CCCCC2)c1/C=C/C(=O)c1ccc(-n2cccc2)cc1 [15a, (E)-1-(4-(1H-Pyrrol-1-yl)phenyl)-3-(3-methyl-1-phenyl-5-(piperidin-1-yl)-1H-pyrazol-4-yl)prop-2-en-1-one] |  |  |  |  |  |  | 4.50% | 6.55%
10 | Cc1nn(-c2ccccc2)c(N2CCOCC2)c1/C=C/C(=O)c1ccc(-n2cccc2)cc1 [15b, (E)-1-(4-(1H-Pyrrol-1-yl)phenyl)-3-(3-methyl-5-morpholino-1-phenyl-1H-pyrazol-4-yl)prop-2-en-1-one] |  |  |  |  |  |  | 5.74% | 11.56%
11 | Cc1nn(-c2ccccc2)c(-n2nnc3ccccc32)c1/C=C/C(=O)c1ccc(-n2cccc2)cc1 [15c, (E)-3-(5-(1H-Benzo[d][1,2,3]triazol-1-yl)-3-methyl-1-phenyl-1H-pyrazol-4-yl)-1-(4-(1H-pyrrol-1-yl)phenyl)prop-2-en-1-one] |  |  |  |  |  |  | 14.60% | 22.99%
12 | COc1c(/C=C/C(=O)c2ccc(-n3cccc3)cc2)c(C)nn1-c1ccccc1 [15d, (E)-1-(4-(1H-Pyrrol-1-yl)phenyl)-3-(5-methoxy-3-methyl-1-phenyl-1H-pyrazol-4-yl)prop-2-en-1-one] |  |  |  |  |  |  | 16.24% | 22.53%
13 | CNCCC(Oc1ccc(C(F)(F)F)cc1)c1ccccc1 (stereo not shown) [Fluoxetine, reference compound] |  |  |  |  |  |  | 59.67% | 56.17%
